What was measured:
[1] = target: T1, Inhibitor of nuclear factor kappa-B kinase subunit beta (Homo sapiens, UniProt O14920); assay: Inhibition of IKKbeta using 5FAM-GRHDSGLDSMK-NH2 as substrate incubated for 10 mins prior to substrate addition by IMAP-TR-FRET assay
T1 sequence (O14920 whole entry): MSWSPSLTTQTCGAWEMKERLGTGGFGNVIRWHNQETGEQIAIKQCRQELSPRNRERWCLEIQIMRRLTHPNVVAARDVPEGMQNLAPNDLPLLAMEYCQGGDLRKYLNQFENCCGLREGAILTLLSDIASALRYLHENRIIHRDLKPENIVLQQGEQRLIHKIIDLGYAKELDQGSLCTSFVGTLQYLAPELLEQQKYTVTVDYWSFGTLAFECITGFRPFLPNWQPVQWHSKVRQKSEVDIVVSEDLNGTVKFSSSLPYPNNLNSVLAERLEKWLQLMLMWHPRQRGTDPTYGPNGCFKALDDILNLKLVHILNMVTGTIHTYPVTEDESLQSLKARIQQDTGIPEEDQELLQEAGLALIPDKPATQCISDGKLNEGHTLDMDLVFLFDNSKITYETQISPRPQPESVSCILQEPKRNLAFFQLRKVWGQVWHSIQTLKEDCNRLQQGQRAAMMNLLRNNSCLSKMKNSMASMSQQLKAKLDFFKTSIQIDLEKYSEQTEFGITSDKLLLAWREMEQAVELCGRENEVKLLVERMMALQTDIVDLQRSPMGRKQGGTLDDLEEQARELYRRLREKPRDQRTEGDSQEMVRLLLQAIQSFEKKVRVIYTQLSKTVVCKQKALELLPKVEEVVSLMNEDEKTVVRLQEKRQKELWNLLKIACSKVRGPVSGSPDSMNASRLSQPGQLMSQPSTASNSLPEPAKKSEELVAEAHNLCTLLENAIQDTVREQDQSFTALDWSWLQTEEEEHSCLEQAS

[2] = target: T2, Inhibitor of nuclear factor kappa-B kinase subunit beta (Homo sapiens) (UniProt O14920); assay: Inhibition of IKKbeta in human HeLa cells assessed as inhibition of TPA-induced NFkappaB activation at 10 uM incubated for 1 hr prior to TPA-challenge measured after 8 hrs by luciferase reporter gene assay; type: cell-based
T2 sequence (whole entry): T1 sequence (O14920 whole entry)
Outline: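 HeLa cells transfected with an NF-κB luciferase reporter plasmid, pre-treated with inhibitor for 1 h, then stimulated with TPA (50 ng/mL) for 8 h. Luciferase activity normalized to protein content of each extract, expressed as relative luciferase units per mg versus non-treated cells; n = 3.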

[3] = target: T3, Inhibitor of nuclear factor kappa-B kinase subunit beta (Mus musculus, UniProt O88351); assay: Inhibition of IKKbeta in mouse CIA model splenocytes assessed as inhibition of TNFalpha production after 72 hrs by ELISA; type: cell-based
T3 sequence (O88351 whole entry): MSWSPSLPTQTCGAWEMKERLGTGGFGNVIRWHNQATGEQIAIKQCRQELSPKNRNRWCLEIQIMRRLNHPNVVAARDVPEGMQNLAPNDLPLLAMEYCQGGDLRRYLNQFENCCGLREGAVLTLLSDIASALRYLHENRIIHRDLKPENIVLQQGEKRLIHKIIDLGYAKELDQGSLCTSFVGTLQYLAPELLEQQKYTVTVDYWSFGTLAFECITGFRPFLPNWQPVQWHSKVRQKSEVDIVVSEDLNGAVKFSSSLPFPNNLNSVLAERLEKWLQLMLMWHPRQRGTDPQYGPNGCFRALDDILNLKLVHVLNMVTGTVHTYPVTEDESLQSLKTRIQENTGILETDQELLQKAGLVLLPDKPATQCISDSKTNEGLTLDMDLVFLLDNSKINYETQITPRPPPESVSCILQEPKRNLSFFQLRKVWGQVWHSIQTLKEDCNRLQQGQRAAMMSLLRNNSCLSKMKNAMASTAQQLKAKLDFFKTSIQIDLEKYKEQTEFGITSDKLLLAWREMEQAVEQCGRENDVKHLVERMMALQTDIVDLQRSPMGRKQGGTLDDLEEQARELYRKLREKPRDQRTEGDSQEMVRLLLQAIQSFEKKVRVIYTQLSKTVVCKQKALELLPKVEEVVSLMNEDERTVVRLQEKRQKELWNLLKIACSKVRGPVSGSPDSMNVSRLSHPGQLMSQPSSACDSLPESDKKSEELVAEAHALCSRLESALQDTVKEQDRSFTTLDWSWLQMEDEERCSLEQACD
Outline: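 Spleens from collagen type II-immunized mice were taken 8 weeks after primary immunization. Red cells were lysed with 0.83% ammonium chloride, and cells were strained and resuspended in RPMI 1640 at 1 × 10^6 cells/well, then exposed to inhibitor for 72 h. Supernatant TNFα was measured by sandwich ELISA with an alkaline phosphatase chromogenic read at 405 nm, quantified against a recombinant murine TNFα standard curve.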

[4] = target: T4, Inhibitor of nuclear factor kappa-B kinase subunit alpha (Homo sapiens, UniProt O15111); assay: Inhibition of IKKalpha
T4 sequence (O15111 whole entry): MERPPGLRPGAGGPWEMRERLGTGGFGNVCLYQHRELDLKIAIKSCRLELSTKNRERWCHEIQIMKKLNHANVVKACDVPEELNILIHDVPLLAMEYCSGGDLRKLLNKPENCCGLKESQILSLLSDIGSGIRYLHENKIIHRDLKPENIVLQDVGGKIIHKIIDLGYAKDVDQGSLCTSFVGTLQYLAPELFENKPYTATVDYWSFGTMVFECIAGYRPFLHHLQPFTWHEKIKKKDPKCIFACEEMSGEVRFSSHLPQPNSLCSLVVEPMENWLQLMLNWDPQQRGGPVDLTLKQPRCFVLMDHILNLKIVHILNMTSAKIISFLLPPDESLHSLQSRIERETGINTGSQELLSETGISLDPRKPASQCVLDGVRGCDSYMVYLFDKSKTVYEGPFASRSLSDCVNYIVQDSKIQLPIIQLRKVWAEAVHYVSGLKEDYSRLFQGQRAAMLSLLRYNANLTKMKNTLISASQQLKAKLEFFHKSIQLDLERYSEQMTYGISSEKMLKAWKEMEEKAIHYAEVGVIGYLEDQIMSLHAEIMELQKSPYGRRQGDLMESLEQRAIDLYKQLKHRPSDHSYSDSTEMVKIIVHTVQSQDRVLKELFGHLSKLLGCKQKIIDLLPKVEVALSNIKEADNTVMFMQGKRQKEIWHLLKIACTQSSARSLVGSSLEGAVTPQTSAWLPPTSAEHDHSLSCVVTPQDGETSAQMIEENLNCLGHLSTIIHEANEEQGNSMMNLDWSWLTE

[5] = target: T2, Inhibitor of nuclear factor kappa-B kinase subunit beta (Homo sapiens); assay: Inhibition of IKKbeta using 5FAM-GRHDSGLDSMK-NH2 as substrate at 10 uM incubated for 10 mins prior to substrate addition by IMAP-TR-FRET assay
[6] = target: Mitogen-activated protein kinase 14 (Homo sapiens, UniProt Q16539); assay: Inhibition of MAPK p38alpha
Chain of Mitogen-activated protein kinase 14 (Q16539 whole entry): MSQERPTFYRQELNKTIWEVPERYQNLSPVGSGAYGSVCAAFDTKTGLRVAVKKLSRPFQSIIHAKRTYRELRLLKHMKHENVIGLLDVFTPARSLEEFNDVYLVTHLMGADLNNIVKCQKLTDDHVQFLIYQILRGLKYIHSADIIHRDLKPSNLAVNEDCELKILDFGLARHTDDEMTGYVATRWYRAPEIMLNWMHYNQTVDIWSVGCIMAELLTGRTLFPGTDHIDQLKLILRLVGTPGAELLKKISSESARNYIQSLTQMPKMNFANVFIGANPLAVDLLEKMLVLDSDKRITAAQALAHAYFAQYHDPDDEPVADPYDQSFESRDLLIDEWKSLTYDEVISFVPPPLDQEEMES

[7] = target: Mitogen-activated protein kinase 11 (Homo sapiens, UniProt Q15759); assay: Inhibition of MAPK p38beta
Chain of Mitogen-activated protein kinase 11 (Q15759 whole entry): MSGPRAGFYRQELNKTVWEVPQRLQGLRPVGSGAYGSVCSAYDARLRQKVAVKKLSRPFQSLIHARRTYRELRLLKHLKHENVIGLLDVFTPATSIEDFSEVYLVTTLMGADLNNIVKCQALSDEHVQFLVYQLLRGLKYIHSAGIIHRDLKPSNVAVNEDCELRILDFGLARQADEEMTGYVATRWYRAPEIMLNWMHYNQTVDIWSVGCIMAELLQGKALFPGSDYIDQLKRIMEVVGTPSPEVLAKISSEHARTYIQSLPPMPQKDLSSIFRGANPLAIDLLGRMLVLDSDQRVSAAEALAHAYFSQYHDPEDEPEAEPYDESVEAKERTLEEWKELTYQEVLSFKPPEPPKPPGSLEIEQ

[8] = target: Mitogen-activated protein kinase 8 (Homo sapiens, UniProt P45983); assay: Inhibition of JNK1
Chain of Mitogen-activated protein kinase 8 (P45983 whole entry): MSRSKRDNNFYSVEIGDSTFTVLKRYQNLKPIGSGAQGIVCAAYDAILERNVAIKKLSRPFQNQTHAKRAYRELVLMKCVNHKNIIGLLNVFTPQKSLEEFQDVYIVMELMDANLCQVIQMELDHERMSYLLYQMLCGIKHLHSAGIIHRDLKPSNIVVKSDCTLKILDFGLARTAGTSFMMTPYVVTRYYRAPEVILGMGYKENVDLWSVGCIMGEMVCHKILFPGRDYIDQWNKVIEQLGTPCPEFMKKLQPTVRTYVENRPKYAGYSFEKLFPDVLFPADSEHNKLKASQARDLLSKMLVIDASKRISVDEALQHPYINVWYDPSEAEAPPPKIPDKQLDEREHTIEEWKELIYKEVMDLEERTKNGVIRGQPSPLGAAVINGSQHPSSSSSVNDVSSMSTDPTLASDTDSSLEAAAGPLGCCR

[9] = target: Mitogen-activated protein kinase 9 (Homo sapiens, UniProt P45984); assay: Inhibition of JNK2
Chain of Mitogen-activated protein kinase 9 (P45984 whole entry): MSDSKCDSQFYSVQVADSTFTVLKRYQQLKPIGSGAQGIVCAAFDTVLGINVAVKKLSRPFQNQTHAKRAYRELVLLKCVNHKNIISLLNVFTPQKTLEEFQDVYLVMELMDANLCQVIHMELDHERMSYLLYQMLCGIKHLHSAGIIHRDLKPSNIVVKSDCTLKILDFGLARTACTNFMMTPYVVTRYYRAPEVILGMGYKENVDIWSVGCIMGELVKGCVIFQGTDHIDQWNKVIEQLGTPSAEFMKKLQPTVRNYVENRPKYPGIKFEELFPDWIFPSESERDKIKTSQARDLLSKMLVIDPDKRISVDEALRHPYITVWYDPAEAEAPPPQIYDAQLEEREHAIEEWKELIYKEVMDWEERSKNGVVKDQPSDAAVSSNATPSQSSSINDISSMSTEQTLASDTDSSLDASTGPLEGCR

[10] = target: Mitogen-activated protein kinase 10 (Homo sapiens, UniProt P53779); assay: Inhibition of JNK3
Chain of Mitogen-activated protein kinase 10 (P53779 whole entry): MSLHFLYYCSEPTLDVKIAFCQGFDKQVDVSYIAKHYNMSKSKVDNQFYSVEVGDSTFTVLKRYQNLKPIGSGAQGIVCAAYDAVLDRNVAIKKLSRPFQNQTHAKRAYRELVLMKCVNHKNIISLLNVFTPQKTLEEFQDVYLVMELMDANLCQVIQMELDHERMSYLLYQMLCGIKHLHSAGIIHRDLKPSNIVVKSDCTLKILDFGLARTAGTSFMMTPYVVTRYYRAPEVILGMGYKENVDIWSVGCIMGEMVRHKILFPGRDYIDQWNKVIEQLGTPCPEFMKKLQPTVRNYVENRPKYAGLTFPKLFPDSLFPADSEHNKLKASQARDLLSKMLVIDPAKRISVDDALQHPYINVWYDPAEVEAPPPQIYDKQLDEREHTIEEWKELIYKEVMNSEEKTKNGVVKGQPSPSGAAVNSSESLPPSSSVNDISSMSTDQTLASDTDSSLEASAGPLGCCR

| IC50 [1] [µM] | inhibition [2] [%] | IC50 [3] [µM] | inhibition [5] [%] | Structure (SMILES) | other results |
| --- | --- | --- | --- | --- | --- |
| 0.17 | 73.9 | 1.8 | 88.7 | N#Cc1c(C2CCCNC2)cc(-c2ccccc2O)nc1N (stereo not drawn) | IC50 [4]: 0.64 µM |
| 0.35 | 65.4 | 2 | 90.1 | CN1CCN(CCCOc2ccc(N3C(=O)/C(=C/c4ccc(Oc5ccc(C(N)=O)cc5)cc4)SC3=S)cc2)CC1 | IC50 [4]: > 30 µM; IC50 [6]: > 30 µM; IC50 [7]: > 30 µM; IC50 [8]: > 30 µM; IC50 [9]: > 30 µM; IC50 [10]: > 30 µM |
|  | 57 | 7 | 17.1 | CCN(CC)CCOc1ccc(N2C(=O)/C(=C/c3ccc(Oc4cccc(C(N)=O)c4)cc3)SC2=S)cc1 |  |
| 3.3 | 57.4 |  | 77.2 | CCN(CC)CCCOc1ccc(N2C(=O)/C(=C/c3ccc(-c4ccc(C(N)=O)cc4)o3)SC2=S)cc1 |  |
| 6.3 | 42.1 | 30 | 83 | NC(=O)c1cccc(Oc2ccc(/C=C3\SC(=S)N(c4ccc(OCCCN5CCCCC5)cc4)C3=O)cc2)c1 |  |
| 1.5 | 58.5 | 5 | 85.3 | NC(=O)c1ccc(Oc2ccc(/C=C3\SC(=S)N(c4ccc(OCCCN5CCCC5)cc4)C3=O)cc2)cc1 | IC50 [4]: > 30 µM; IC50 [6]: > 30 µM; IC50 [7]: > 30 µM; IC50 [8]: > 30 µM; IC50 [9]: > 30 µM; IC50 [10]: > 30 µM |
| 0.16 |  |  | 89.3 | CN1CCN(CCCCCOc2ccc(N3C(=O)/C(=C/c4ccc(Oc5ccc(C(N)=O)cc5)cc4)SC3=S)cc2)CC1 |  |
| 9.3 |  |  | 61.8 | CCN(CC)CCCOc1ccc(N2C(=O)/C(=C/c3ccc(Cl)c(Cl)c3)SC2=S)cc1 |  |
| 1.5 | 64.7 | 5 | 86.8 | CN1CCN(CCCOc2ccc(N3C(=O)/C(=C/c4ccc(Oc5cccc(C(N)=O)c5)cc4)SC3=S)cc2)CC1 | IC50 [4]: > 30 µM; IC50 [6]: > 30 µM; IC50 [7]: > 30 µM; IC50 [8]: > 30 µM; IC50 [9]: > 30 µM; IC50 [10]: > 30 µM |
|  |  |  | 3.2 | CCN(CC)CCCOc1ccc(N2C(=O)/C(=C/c3ccncc3)SC2=S)cc1 |  |
| 5.7 | 59.1 |  | 87.1 | CCN(CC)CCCOc1ccc(N2C(=O)/C(=C/c3ccc(-c4cccc(C(N)=O)c4)o3)SC2=S)cc1 |  |
| 23.6 |  |  | 56 | CCN(CC)CCCOc1ccc(N2C(=O)/C(=C/c3ccc(O)cc3)SC2=S)cc1 |  |
| 8.5 | 42.4 | 12 | 52.7 | CN1CCN(CCCOc2ccc(N3C(=O)/C(=C/c4ccc(Oc5ccccc5C(N)=O)cc4)SC3=S)cc2)CC1 |  |
|  |  |  | 48.8 | NC(=O)c1cccc(Oc2ccc(/C=C3\SC(=S)N(c4ccc(OCCCN5CCOCC5)cc4)C3=O)cc2)c1 |  |
|  |  |  | 3.4 | CCN(CC)CCCOc1ccc(N2C(=O)/C(=C/c3c(Cl)cccc3Cl)SC2=S)cc1 |  |
| 15.6 | 71.4 | 13 | 36.5 | CCN(CC)CCCOc1ccc(N2C(=O)/C(=C/c3ccc(Oc4ccc(Cl)cc4)cc3)SC2=S)cc1 |  |

| IC50 [1] [µM] | inhibition [2] [%] | IC50 [3] [µM] | inhibition [5] [%] | Structure (SMILES) | other results |
| --- | --- | --- | --- | --- | --- |
| 8.7 | 58.5 | 8 | 62.6 | CCN(CC)CCOc1ccc(N2C(=O)/C(=C/c3ccc(Oc4ccc(C(N)=O)cc4)cc3)SC2=S)cc1 |  |
|  |  |  | 2.1 | NC(=O)c1cccc(-c2ccc(/C=C3\SC(=S)N(c4ccc(OCCCN5CCOCC5)cc4)C3=O)o2)c1 |  |
|  |  |  | 18.6 | NC(=O)c1ccccc1Oc1ccc(/C=C2\SC(=S)N(c3ccc(OCCCN4CCCCC4)cc3)C2=O)cc1 |  |
| 6.3 | 57 | 7 | 57.3 | NC(=O)c1cccc(Oc2ccc(/C=C3\SC(=S)N(c4ccc(OCCCN5CCCC5)cc4)C3=O)cc2)c1 |  |
| 7.3 | 39.3 | 10 | 84.9 | CCN(CC)CCCOc1ccc(N2C(=O)/C(=C/c3ccc(Oc4cccc(C(N)=O)c4)cc3)SC2=S)cc1 |  |
| 0.23 |  | 4 | 90.4 | CN1CCN(CCCCOc2ccc(N3C(=O)/C(=C/c4ccc(Oc5ccc(C(N)=O)cc5)cc4)SC3=S)cc2)CC1 |  |
|  |  |  | 4.8 | CCN(CC)CCCOc1ccc(N2C(=O)/C(=C/c3ccc(Oc4ccccc4C(N)=O)cc3)SC2=S)cc1 |  |
| 14.1 |  |  | 52.6 | CCN(CC)CCCOc1ccc(N2C(=O)/C(=C/C=C(c3ccccc3)c3ccccc3)SC2=S)cc1 |  |
|  |  |  | 1.6 | CCN(CC)CCOc1ccc(N2C(=O)/C(=C/c3ccc(Oc4ccccc4C(N)=O)cc3)SC2=S)cc1 |  |
|  |  |  | 21.3 | NC(=O)c1ccccc1Oc1ccc(/C=C2\SC(=S)N(c3ccc(OCCCN4CCCC4)cc3)C2=O)cc1 |  |
|  |  |  | 23.4 | CCN(CC)CCCOc1ccc(N2C(=O)/C(=C/c3ccc4ccccc4c3)SC2=S)cc1 |  |
| 2.6 | 46.6 | 8 | 95.7 | CCN(CC)CCCOc1ccc(N2C(=O)/C(=C/c3ccc(Oc4ccc(C(N)=O)cc4)cc3)SC2=S)cc1 |  |
|  |  |  | 15.5 | CCN(CC)CCCOc1ccc(N2C(=O)/C(=C/c3ccc(C(N)=O)cc3)SC2=S)cc1 |  |
|  |  |  | 28.1 | CCN(CC)CCCOc1ccc(N2C(=O)/C(=C/C=C/c3ccc(N(C)C)cc3)SC2=S)cc1 |  |
| 4.2 | 48.2 | 30 | 81.2 | NC(=O)c1ccc(Oc2ccc(/C=C3\SC(=S)N(c4ccc(OCCCN5CCCCC5)cc4)C3=O)cc2)cc1 |  |

Reference: ChEMBL document CHEMBL2069238, “Discovery of potent and selective rhodanine type IKKβ inhibitors by hit-to-lead strategy” (Bioorg Med Chem Lett, 2012)
